# The list is not random: actives were taken first. Their share in the collection is about 1.6%.
# LANA-H2A inh = blocks KSHV LANA binding to histone H2A/H2B. Q9QR71. cell-free LANA-H2A/H2B peptide, fluorescence polarization. inhibition, % (test concentration not listed). 320,000 tested, 0.6% active. AID 2629; in the data active means inhibition mostly above about 10%, no sharp cut-off; inactive means mostly below about 6.7%
# Pemphigus Ab inh = human desmoglein-3 autoantibody binding inhibition | P32926 | DSG3-coupled beads, scFv-anti-DSG3-GFP binding, flow cytometry; active compounds read low | binding (percent of control), % at 10 µM | 310,000 tested, 0.48% active | AID 588358;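 active means binding more than 3 SD below its plate's average and above zero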;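 further: hits lower antibody fragment binding to DSG3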
# HDAC3 inhib = blocks human histone deacetylase 3; AID 2718; 320,000 tested, 0.15% active; recombinant HDAC3, fluorogenic peptide/trypsin coupled, fluorescence; inhibition, % at 8.3 µM; O15379; in the data active means inhibition above about 26%, passing the limit was not always enough
# Target sequence (O15379 whole entry, looked up): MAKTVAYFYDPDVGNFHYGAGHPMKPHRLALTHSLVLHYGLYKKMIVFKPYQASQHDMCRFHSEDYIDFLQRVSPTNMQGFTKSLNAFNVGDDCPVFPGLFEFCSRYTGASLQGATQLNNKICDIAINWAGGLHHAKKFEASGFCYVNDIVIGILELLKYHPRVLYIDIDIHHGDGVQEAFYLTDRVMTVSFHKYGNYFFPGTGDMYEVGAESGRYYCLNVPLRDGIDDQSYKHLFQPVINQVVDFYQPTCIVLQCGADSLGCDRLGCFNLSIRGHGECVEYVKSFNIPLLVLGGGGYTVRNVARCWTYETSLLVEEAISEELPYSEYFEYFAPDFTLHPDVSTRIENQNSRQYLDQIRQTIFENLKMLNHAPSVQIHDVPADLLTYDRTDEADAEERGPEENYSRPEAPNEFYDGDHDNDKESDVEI
# GASC-1 inh = human JMJD2C demethylase inhibition. inhibition, % at 2.35 µM. GST-JMJD2C(1-420) H3K9me3 demethylation, DELFIA europium. 330,000 tested, 0.069% active. Q9H3R0;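 active means more than half of a compound's replicate wells show inhibition beyond 50%, single wells judged on their own value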;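 further: signal counts dimethyl H3K9 product captured on neutravidin plate; 0% = median of DMSO wells and 100% = 0.3 times that DMSO median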
# Arrestin-AP2 inh = inhibitors of human beta-arrestin and AP2 interaction; AID 504490; inhibition, % at 10 µM; FITC-arrestin peptide / GST-AP2 beads, flow cytometry; AP2 beta2 appendage carries R879A mutation; 340,000 tested, 0.31% active;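 active means inhibition above a set limit, near 3 SD of compounds lacking own fluorescence, cut at about 54% in these data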;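 further: plate controls were DMSO wells for no effect and 5 µM unlabelled arrestin peptide for full effect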
#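 Test system: GST-tagged AP2 beta2-adaptin appendage (R879A) on 4 µm glutathione beads; also added: fluorescein-tagged arrestin peptide at 50 nM final; timing: 12 min plus 1 h, RT; signal: flow cytometry, FL1 (488/535 nm); read-out: percent drop in bead-associated FITC signal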
# T cell modulator = modulates CD8 T cell binding to vesicles; 2C CD8+ T cell-vesicle binding, flow cytometry; active compounds read low; response (vesicle binding), % at 7 µM; 330,000 tested, 0.068% active; AID 2052;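 active means response, share of CD8 T cells binding vesicles, and their 90th percentile fluorescence all below set limits, cut at about 80% in these data, passing the limit was not always enough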;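 further: values below 100% mean blocked vesicle binding to the CD8+ T cells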
#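 incubation = binding step 1.5 h, 37 °C, antibody labelling 20 min, ice | test system = 2C mouse CD8+ T cells | read-out basis = percent CD8+ FL2 mean versus row control | controls = Peptide-free naked vesicles (low) and QL9 vesicles with 0.7% DMSO vehicle (high) | detection = flow cytometry of vesicle-bound cells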
# An asterisk follows results filed as active; i = inactive; ? = inconclusive; · = not tested or not shown.
SMILES,LANA-H2A inh,Pemphigus Ab inh,HDAC3 inhib,GASC-1 inh,Arrestin-AP2 inh,T cell modulator
O=c1cc2oc3cc(O)c(O)cc3c(-c3ccccc3[N+](=O)[O-])c-2cc1O,-1,95,9,57*,20,381
Cc1cc(NC(=O)COC(=O)c2cc(S(=O)(=O)N(C)C)ccc2Cl)no1,-8,·,3,-8,0,332
CCCCNC(=O)Nc1nc2ccccc2s1,-3,98,0,7,0,514
Cc1cc(C)cc(N=Cc2ccc([N+](=O)[O-])s2)c1,-1,107,-2,6,8,366
Cc1ccc(S(=O)(=O)ON2C(=O)c3ccccc3C2=O)c(C)c1,0,97,59*,6,-1,371
CCOc1ccc(CCNC(=O)COC(=O)c2cccc(S(=O)(=O)N3CCCC3)c2)cc1OCC,-2,104,0,-7,1,198
CC1=C(C(=O)OC(C)C)C(c2cccs2)C(C(=O)OC(C)C)=C(C)N1,-4,80,29*,2,1,285
Cc1cc(C)nc(SC2CC(=O)N(c3ccc(C)c(C)c3)C2=O)n1 (stereo not drawn),16*,98,-2,1,25,181
Cc1ccccc1-n1sc2cc(F)ccc2c1=O,-3,69*,20,5,-7,301
CC1CCCCC1NC(=O)CCC(=O)N1CCOc2ccc(Cl)cc21 (stereo not drawn),1,99,2,0,-1,210
Cc1cc(C)c(C)c(S(=O)(=O)N2CCC(C(=O)Nc3ccccc3N3CCOCC3)CC2)c1C,4,1.0*,3,8,24,783
Cc1ccc(S(=O)(=O)N2C(=O)CCC2C(=O)NCc2ccco2)cc1 (stereo not drawn),2,91,-6,5,2,218
CSc1nccc(Oc2cncc(Cl)c2)n1,11*,103,3,4,-2,342
O=C(CCCc1ccccc1)NCCc1ccc(F)cc1,12,116,6,12,-5,437
Nn1c(SCC(=O)Nc2ccc3c(c2)OCCO3)nncc1=O,13*,107,-5,2,3,483
Cc1cccc(N(Cc2ccccc2)C(=O)c2ccc(S(C)(=O)=O)cc2)c1,23*,137,6,?,2,296
COCCn1c(=S)[nH]c2cc(C(=O)N3CCCC(C)C3)ccc2c1=O (stereo not drawn),3,107,1,-5,2,351
CCCOc1ccc(-c2c(=O)n(OCC(=O)OCC)c3ccccc3[n+]2[O-])cc1,3,96,34*,-5,8,143
COc1ccc(C(=O)C2CCCN(C(=O)c3cc(C(C)C)no3)C2)cc1F (stereo not drawn),-2,105,12,-1,-2,162
O=C(Nc1ccc(Cl)c(Cl)c1)c1ccc(Cn2c(=O)[nH]c3ccsc3c2=O)cc1,-2,66*,-2,22,15,305
CCOC(=O)c1sc(=NC(=O)c2ccccc2Br)n(C)c1C,-2,68*,-16,-1,4,390
CCCNC(=O)C1CCN(S(=O)(=O)c2cccc3nonc23)CC1,-2,104,1,-2,5,147
Cc1ccc(NC(=O)Nc2cnccn2)cc1Cl,1,101,0,-6,1,221
Cc1ccc(NC(=O)c2csc(-c3ccccc3)c2C)cc1,·,-24*,·,·,-3,·
Cc1ccc(Cl)cc1NC(=O)COC(=O)c1ccc(CN2CCCC2=O)cc1,-1,105,-4,-5,-5,382
CCc1nccn1S(=O)(=O)c1ccccc1[N+](=O)[O-],8,93,-4,-3,9,404
O=C1NC(=O)/C(=C/c2ccco2)N1,0,106,6,-7,4,806
Cc1ccc2c(c1)nnn2C1CCN(S(=O)(=O)c2ccc(C(=O)N3C(C)CCCC3C)cc2)CC1 (stereo not drawn),0,105,-1,2,-12,255
O=C(NC1CCCCC1)N(CCO)Cc1cc2cc3c(cc2[nH]c1=O)OCCO3,-1,97,-17,8,8,256
N/C(=N\OC(=O)c1cccc2ccccc12)c1ccccn1,41*,103,-4,8,8,342
